Measured values published in ChEMBL document CHEMBL4334554, “Structure-Guided Design of Substituted Biphenyl Butanoic Acid Derivatives as Neprilysin Inhibitors” (ACS Med Chem Lett, 2020).
The source made the active and inactive calls. The rule behind the calls is not given here.

Assays:
[1] = Apparent half life in dog; format: ADME, Canis lupus familiaris; settings: in vivo, read-out: t1/2(app) (converted)
[2] = Clearance in monkey plasma; format: ADME, cell-free, Macaca mulatta; settings: rhesus monkey
[3] = Terminal half life in Sprague-Dawley rat at 1 mg/kg, iv measured upto 24 hrs by HPLC-MS/MS analysis; format: ADME, organism-based; settings: in vivo, read-out: beta t1/2 (converted)
[4] = Apparent half life in monkey; format: ADME, Macaca mulatta; settings: rhesus monkey, in vivo; read-out: t1/2(app) (converted)
[5] = AUC (0 to 7 hrs) in Sprague-Dawley rat at 1 mg/kg, iv measured upto 24 hrs by HPLC-MS/MS analysis; format: ADME, organism-based; parameters: time < 7 hr, dose 1 mg/kg, route intravenous; settings: in vivo
[6] = Volume of distribution at steady state in Sprague-Dawley rat at 1 mg/kg, iv measured upto 24 hrs by HPLC-MS/MS analysis; format: ADME, organism-based; settings: in vivo, read-out: Vdss
[7] = Clearance in dog plasma; format: ADME, cell-free, Canis lupus familiaris
[8] = Clearance in Sprague-Dawley rat at 1 mg/kg, iv measured upto 24 hrs by HPLC-MS/MS analysis; format: ADME, organism-based; settings: in vivo
Rattus norvegicus [9] = test: In vivo inhibition of NEP in Sprague-Dawley rat assessed as increase in PANP level at 30 mg/kg, po measured after 15 mins; format: functional, organism-based
Method in brief: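 Conscious, chronically cannulated adult male Sprague–Dawley rats received an IV infusion of rat ANP to saturate natriuretic peptide clearance receptors, so ANP elimination relied mainly on NEP. The ethyl ester prodrug was then given orally at 30 mg/kg. Blood was drawn at baseline before dosing and at intervals up to 8 h, and plasma ANP was expressed as % baseline, with parallel PK.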

[10] = Stability in rat liver microsomes assessed as intrinsic clearance; format: ADME, Microsome; settings: read-out: CLH
[11] = Volume of distribution in Sprague-Dawley rat at 1 mg/kg, iv; format: ADME, organism-based; settings: in vivo
[12] = Clearance in Sprague-Dawley rat at 1 mg/kg, iv; format: ADME, organism-based; settings: in vivo
[13] = Oral bioavailability in Sprague-Dawley rat at 3 mg/kg; format: ADME, organism-based; settings: in vivo
[14] = Intrinsic clearance in human Hepatocyte assessed per million cells; format: ADME, cell-based; settings: hepatocytes, read-out: CLH
[15] = Stability in human liver microsomes assessed as intrinsic clearance; format: ADME, Microsome; settings: read-out: CLH
[16] = Plasma concentration in Sprague-Dawley rat at 30 mg/kg, po; format: ADME, organism-based; settings: in vivo
Method in brief: (§1)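 ANP potentiation model in conscious, chronically cannulated adult male Sprague–Dawley rats. Rats received an IV infusion of rat ANP to saturate the clearance receptors, so that ANP was removed mainly by NEP. The ethyl ester prodrug was then dosed orally. Blood was sampled at baseline and at intervals up to 8 h. Plasma ANP was read as % baseline, alongside parent plasma levels.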

[17] = Half life in Sprague-Dawley rat at 1 mg/kg, iv; format: ADME, organism-based; settings: in vivo
[18] = Intrinsic clearance in rat Hepatocyte assessed per million cells; format: ADME, cell-based; settings: hepatocytes, read-out: CLH
[19] = Prodrug activation in dog; parameters: species or system Canis lupus familiaris
Rattus norvegicus [20] = test: In vivo inhibition of NEP in po dosed Sprague-Dawley rat assessed as increase in PANP level measured up to 8 hrs; format: functional, organism-based; method in brief: as §1
[21] = Oral bioavailability in Sprague-Dawley rat at 3 mg/kg measured upto 24 hrs by HPLC-MS/MS analysis; format: ADME, organism-based; settings: in vivo
[22] = Cmax in Sprague-Dawley rat at 3 mg/kg, po measured upto 24 hrs by HPLC-MS/MS analysis; format: ADME, organism-based; parameters: dose 3 mg/kg, route oral; settings: in vivo
[23] = AUC (0 to 7 hrs) in Sprague-Dawley rat at 3 mg/kg, po measured upto 24 hrs by HPLC-MS/MS analysis; format: ADME, organism-based; parameters: time < 7 hr, dose 3 mg/kg, route oral; settings: in vivo
[24] = Prodrug activation in rat
[25] = Prodrug activation in monkey; parameters: species or system Macaca mulatta; settings: rhesus monkey

O=C(O)CCC(=O)N[C@@H](CC(=O)O)Cc1ccc(-c2cccc(Cl)c2)cc1
half-life [1]: 0.8 h | clearance [2]: 3 mL/min/kg | half-life [3]: 0.8 h | half-life [4]: 4 h | AUC(0-t) at 7 h [5]: 8.73 µM·h | Vd [6]: 0.1 L/kg | clearance [7]: 29 mL/min/kg | clearance [8]: 5 mL/min/kg

COc1ccc(Cl)cc1-c1ccc(C[C@H](CC(=O)O)NC(=O)CCC(=O)O)cc1
half-life [3]: 1 h | AUC(0-t) at 7 h [5]: 8.1 µM·h | Vd [6]: 0.1 L/kg | clearance [8]: 5 mL/min/kg

CCOC(=O)[C@H](C)C[C@@H](Cc1ccc(-c2ccccc2)cc1)NC(=O)CCC(=O)O
inhibition (Rattus norvegicus [9]): Active

O=C(O)CCC(=O)N[C@@H](CC(=O)O)Cc1ccc(-c2ccccc2)cc1
microsomal CLint [10]: < 3.42 µL/min/mg | Vd [11]: 0.2 L/kg | clearance [12]: 11 mL/min/kg | bioavailability [13]: 66% | hepatocyte CLint [14]: 0.68 µL/min/1e6 cells | microsomal CLint [15]: < 3.42 µL/min/mg | concentration [16]: > 2 µM | half-life [17]: 2.5 h | inhibition (Rattus norvegicus [9]): Active | hepatocyte CLint [18]: 2.1 µL/min/1e6 cells

CCOC(=O)C[C@@H](Cc1ccc(-c2cccc(Cl)c2)cc1)NC(=O)CCC(=O)O
Activity [19]: 5% | inhibition (Rattus norvegicus [20]): Dose-dependent effect | bioavailability [21]: 42% | Cmax [22]: 12.6 µM | AUC(0-t) at 7 h [23]: 10.1 µM·h | Activity [24]: 99% | Activity [25]: 69%

CCOC(=O)C[C@@H](Cc1ccc(-c2cc(Cl)ccc2OC)cc1)NC(=O)CCC(=O)O
bioavailability [21]: 25% | Cmax [22]: 5.38 µM | AUC(0-t) at 7 h [23]: 5.63 µM·h
